For this series, the system named is MS2 coat protein. Kind of series: apparent Kd, MS2 coat protein; higher = weaker binding; RNA-MaP array; FMN 200 µM where present. In outline: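 Stalled E. coli RNA polymerase transcribed each design on Illumina sequencing-chip clusters. The clusters were titrated with SNAP-549-labelled MS2 coat protein, starting at 0.7 or 1.5 nM and doubling up to 3 µM, first without ligand and then with constant ligand, in 100 mM Tris-HCl pH 7.5, 80 mM KCl, 4 mM MgCl2, BSA, DTT, yeast tRNA and Tween-20. Green signal was normalised to red-channel RNA signal and to the control-cluster median Fmax. The apparent Kd is the median of filtered binding-curve fits made for each cluster.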

Setting [1] is: designed as: OFF switch for flavin mononucleotide, no ligand.
The mark [2] stands for this setting: ligand present: flavin mononucleotide, designed as: OFF switch for flavin mononucleotide.
The mark [3] stands for this setting: designed as: ON switch for flavin mononucleotide, no ligand.
[4] abbreviates: ligand present: flavin mononucleotide, designed as: ON switch for flavin mononucleotide.

Consider “UGUCGGAGCAGAGGAUAUUACAUGAGGAUCACCCAUGUAAGAACCAAUAGCUGGAAACAGCAAUGUAAGAAGGCUGCUCCGACA”, for which the “apparent Kd” value by setting is: under setting [1], 5.27 nM; under setting [2], 15.9 nM.
In the case of “CACGGAAACGUGAAACGUAGCAUACGAGAAGGCUGAUCCACGACAUGAGGAUCACCCAUGUAGUUAGAGGAUAUUGGAUGCUAC”, the “apparent Kd” value under setting [3] stood at 57.7 nM and the “apparent Kd” value under setting [4] turned out to be 12.2 nM.
On to “GCCUCACAUGAGGAUCACCCAUGUCAGGAUAUGGACUCGAGGGUCUUGGAAGACUGGGCCAGAAGGGACUAUGG”, for which the “apparent Kd” value is, setting by setting: under setting [1], 57 nM; under setting [2], 83 nM.
Taken in the same sequence, the figures for “GCCAGGAUGUAAGGAUAUGCUGAGGAUAACUCAGCAGAAGGUACAUGAGGAUCACCCAUGUAAACCUAUAAUAAAUAACCUGGC” were 11 nM and 15.4 nM.
Take “UUUCCUGAAGGAUAUUAAGAGCCAGACAUGAGGAUCACCCAUGUUCCUACAACGAACCUCUAAGAAGGUCAGGGCU”: the “apparent Kd” value reads like this: under setting [1], 20.9 nM; under setting [2], 21 nM.
Taken in the same sequence, the figures for “UGUGCGUUGAUCUUCGAUCGGAGUACAUGAGGAUCACCCAUGUAGGAUAUUCAAAGACGCAGAUAGAAGAAGGACAUCGGAUUA” were 13.2 nM and 11.1 nM.
Taken in the same sequence, the figures for “GCUUGUAGAGGAUAUACGAGGGCCCGAGCGGAUAACACCGCACAUGAGGAUCACCCAUGUAGAAGGCUACCACC” were 25.3 nM and 284 nM.
For “CCGGAAAUGAAGGAUAUAGGCGUCGAUAGACUCCUAGAAGGUCAUACAUGAGGAUCACCCAUGUGUCCUACCGG”, the “apparent Kd” value under setting [1] came to 16.5 nM and the “apparent Kd” value under setting [2] came out at 29.8 nM.
Turning to “UUUAUGGGACAGAAGGGCAUUUACAUGAGGAUCACCCAUGUUCAUCAUUGCAGGAUAUGUAUAACAUGAGGAUCACCUAUGUAC”, the “apparent Kd” value was found to be 604 nM under setting [3] and 106 nM under setting [4].
“AACAUGUCAGGAUAUAUGACAUGGCUCUUCGGAGCAAGCUCAUAGAAGGGACAUGAGGAUCACCCAUGUAGAGC”: the “apparent Kd” value under setting [1] turned out to be 21.1 nM and the “apparent Kd” value under setting [2] amounted to 25.2 nM.
With “GACAUGAGGAUCACCCAUGUACAUGAGGAUCACCCAUGUUCUGAGGAUAUAGAUGAGGAUCACCUCUAGAAGGCAGCGCGCGCG”, the “apparent Kd” value is, setting by setting: under setting [1], 251 nM; under setting [2], 202 nM.
Turning to “UCGUCCACGGAGAAGGGCACAUGAGGAUCACCCAUGUGGGCUUGGUGGUGGUGGUGUUAAAAUGUGUAGGAUAUCCAGGGCCGU”, the “apparent Kd” value reads like this: under setting [1], 19.5 nM; under setting [2], 20.6 nM.
On to “GUGUACGGAGGAUAUGCUGGAAUCUAGCGAAGCUAGGUUCCACAUGAGGAUCACCCAUGUAGAAGGCUGUACAC”, for which the “apparent Kd” value runs as follows: under setting [1], 24.8 nM; under setting [2], 14.2 nM.
For “UUUUAACAUGAGGAUCACCCAUGUGAGGAUAUCGAAAUUUAUAUUUAUAUUAAUUAAACGAGAAGGCACAUUUU”, the “apparent Kd” value was found to be 90.9 nM under setting [1] and 110 nM under setting [2].
Regarding “UAUAUAUAGUAAGGAUAUGUAAUUAUUUUGUAAACAGAAGGUACUGACAUGAGGAUCACCCAUGUUUUAGUGUGGGCAUGUAGA”, the “apparent Kd” value is, setting by setting: under setting [1], 117 nM; under setting [2], 182 nM.
The like results for “AAUAUAAGAGCUGGUAACUCAAGAACAUGAGGAUCACCCAUGUAGGAUAUCAGCACGAUAAGUGCUGAGAAGGACAUCCAGCUC” were, in that order, 15.3 nM and 19 nM.
As for “UAUGUGUCAGGAUAUUAGUAGUAAAUGAAUAAAAUUAUUACUGAGAAGGGACAUGAGGAUCACCCAUGUGCCUU”, the “apparent Kd” value reads like this: under setting [1], 15.9 nM; under setting [2], 20.3 nM.
For the sequence “GGUCGUCCCAUUAACAUGAGGAUCACCCAUGUCAAAAGACAUGAGGAUAUGCAUCCUAAUUGGAUGCAGAAGGCAUGGACGACC”, the “apparent Kd” value by setting is: under setting [3], 1060 nM; under setting [4], 87.7 nM.
Consider “AAUAACAGAGGAUAUACUGUUUUAUGUAUUUAUUAUUUUAAACAUGAGGAUCACCCAUGUAGAAGGCUGAUUGA”, for which the “apparent Kd” value is, setting by setting: under setting [1], 33.7 nM; under setting [2], 29.8 nM.
Consider “AAAAUCUAUUGAGGAUAUCGUUCUUAAAGAGAAUGAGAAGGCAAACAAUCAUGAGGACAUGAGGAUCACCCAUGUUGUGACCAU”, for which the “apparent Kd” value reads like this: under setting [3], 19.9 nM; under setting [4], 10.3 nM.
On to “CUGUUACGUGUAGGAUAUGCAUAUUCCCAUUAUGCAGAAGGACAUGAGGAUCACCCAUGUAUGUUAUUAUCAUGUGUUACAUGC”, for which the “apparent Kd” value under setting [1] worked out at 34.6 nM and the “apparent Kd” value under setting [2] was determined as 153 nM.
The like results for “GUCACCCGAUGAGGAUAUGCACAUGAGGAUCACCCAUGUGACCUCAUCGUGCCGGGAAGCCGGCUGCAGAAGGCAUUGAGGGAU” were, in that order, 7.76 nM and 7.25 nM.
Take “GGUUGACAAAGUCAACCUUAACGAACAUGAGGAUCACCCAUGUAGGAUAUGCUACUCAAAGAGUAGCAGAAGGACAUGUGUCUU”: the “apparent Kd” value by setting is: under setting [1], 30 nM; under setting [2], 169 nM.
Taken in the same sequence, the figures for “ACUGUGCAUUAGAAGGGUGCGCGGCAAUCGCGCACAGGAUAUGAUGACAUGAGGAUCACCCAUGUCUGUGUUACCUGGGUGUCG” were 19.1 nM and 135 nM.
Taken in the same sequence, the figures for “UUGUUGUAUGUAGGAUAUGCGUGUUAUUAUUAUGCAGAAGGACAUGAGGAUCACCCAUGUAUAUUAUUAUUAUAUGUUAUAUAU” were 25 nM and 23.9 nM.
Take “AAAACCUCAUGAGGAUAUCCAACAUGAGGAUCACCCAUGUUAGUCUCAGUACCAGGUACUAGAGAGGAGAAGGCAUGCCAGGGC”: the “apparent Kd” value by setting is: under setting [3], 78.6 nM; under setting [4], 27.5 nM.
“GCCAUGUCAGGAUAUAAGCUGUUGCCGAACGGUCAACACAAUUAGAAGGGACAUGAGGAUCACCCAUGUCCGAG”: the “apparent Kd” value is, setting by setting: under setting [1], 18.5 nM; under setting [2], 20.3 nM.
Regarding “ACAUGAGGAUCACCCAUGUUAUCAGGGACUUCAAUUAUUUCUAGAAGGCUGUUUUCUUGUAAGUCAGAGGAUAUAGAAUUAAAU”, the “apparent Kd” value runs as follows: under setting [1], 14 nM; under setting [2], 15.1 nM.
With “GAGCCUCCGUAGAAGGCCGCGGAAUCCGAACGCGGAGGAUAUACAUGAGGAUCACCCAUGUGAAAGUGGAACGAUAAAACGCUU”, the “apparent Kd” value runs as follows: under setting [1], 14.7 nM; under setting [2], 47.2 nM.
In the case of “UCCUUGUUCUGAGGAUAUCCGCGGUUCCCAAAAGGAGAAGGCAGGACAUGAGGAUCACCCAUGUACCCAGAAAACGUGCAGAGU”, the “apparent Kd” value under setting [1] came out at 9.85 nM and the “apparent Kd” value under setting [2] is 37.4 nM.
Regarding “AGAACAUGAGGAUCACCCAUGUAAAGAUCGGUUAAUAAGGGUGAGGAUAUGCUUAAAAUAAGGUAGCAGAAGGUACUUGGUACA”, the “apparent Kd” value is, setting by setting: under setting [3], 247 nM; under setting [4], 345 nM.
In the case of “CUCGUGUAAGGAUAUAUUGCAAUGACGAAAUUUGCCCUGAGAUAGAAGGUACAUGAGGAUCACCCAUGUGUCGG”, the “apparent Kd” value reads like this: under setting [1], 45.5 nM; under setting [2], 92.2 nM.
Consider “CAGUACUGAGGAUAUACAUGAGGAUCACCCAUGUGUCUAAAGUAGGAUACUACUAUUAGUAGAAGGCAGUACUG”, for which the “apparent Kd” value runs as follows: under setting [1], 12.1 nM; under setting [2], 14.9 nM.
The like results for “GUGCAAUGAGGAUAUACGUUGGUGGGCAUCUGUGUGCUCCUACAUGAGGAUCACCCAUGUAGAAGGCAUGUCAC” were, in that order, 12.5 nM and 15.8 nM.
On to “AAUAACAGAGGAUAUACUAUUUUAUGUGUUUGUUGUUUUAAACAUGAGGAUCACCCAUGUAGAAGGCUGAAUAA”, for which the “apparent Kd” value under setting [1] stood at 21 nM and the “apparent Kd” value under setting [2] amounted to 26 nM.
The like results for “GACAAGGGAGGAUAUGCACAAGGGAUAUCUGACAUGCCGAUACAUGAGGAUCACCCAUGUAGAAGGCCCGAAUA” were, in that order, 11.4 nM and 18.3 nM.
Regarding “AAAUCUCAGAUAGGAUAUAUAGGAUAACUUAAGACCUAACAUGAGGAUCACCCAUGUGAUUAUUCGUAGAAGGAUCAUUGAACC”, the “apparent Kd” value came to 210 nM under setting [3] and 233 nM under setting [4].
The like results for “AAUACAUGAGGAUCACCCAUGUAAAGUUCAAACAAUAUGAGUGAGGAUAUACUGAGUUAGUUAUGGUAGAAGGCACUGGGUACA” were, in that order, 23.1 nM and 21.8 nM.
For the sequence “UGAACCAUGACAUGAGAUGACAUGAGGAUCACCCAUGUGUACAAGGAUAUGUUGGUCGACGAUCGGCAGAAGGUGUAAUGGGAU”, the “apparent Kd” value runs as follows: under setting [1], 58.9 nM; under setting [2], 196 nM.
Take “CUUUCGUGAGGAUAUGUGGCUUCGAUCGUGAGAUCGAAAAUACAGAAGGCACAUGAGGAUCACCCAUGUUCCUC”: the “apparent Kd” value under setting [1] is 37.8 nM and the “apparent Kd” value under setting [2] amounted to 456 nM.
Taken in the same sequence, the figures for “AAAUUUAACGAAGGAUAUGGUUACAUGAGGAUCACCCAUGUAAUGGUUGUGAUAUUGAUUAAGUUCCAGAAGGUCGUAUACAUA” were 97.8 nM and 279 nM.
Taken in the same sequence, the figures for “CCGGUAAAGGAGGAUAUAGGAGUCGAUAGACACCUAGAAGGCCUGACAUGAGGAUCACCCAUGUGUCCUUCCGG” were 17.7 nM and 76.7 nM.
Turning to “UUUGGGAGCACAGGAUAUGGCACCUCGAAGGCGCCAGAAGGGUGAUUCUGUUGGUGGCCACAUGAGGAUCACCCAUGUGCCUCC”, the “apparent Kd” value amounted to 29.5 nM under setting [3] and 36.9 nM under setting [4].
Regarding “UUAAAUCAUGUAGGAUAUGCAUGGCGAAGCUACGCAGAAGGACAUGAGGAUCACCCAUGUGCUAGCUACCGAGUACGGUGGCAA”, the “apparent Kd” value reads like this: under setting [1], 64.9 nM; under setting [2], 251 nM.
Take “AGGAGGUCAGGAUAUGCUGCUCGUCACUUGCGUGAUGAGUAGCAGAAGGGACAUGAGGAUCACCCAUGUAAAGA”: the “apparent Kd” value by setting is: under setting [1], 55.7 nM; under setting [2], 95.7 nM.
On to “CCUUCAGCGAACGAUACGAAUGGACAUGAGGAUCACCCAUGUAGAAGGACAGGAGAAUAACGGCUGUAGGAUAUACAUUUAGUG”, for which the “apparent Kd” value is, setting by setting: under setting [1], 39.9 nM; under setting [2], 30 nM.
Regarding “UAAUAAAACGAUCGGCGAUCCAUACAUGAGGAUCACCCAUGUAGAAGGCACUCUACAAAGUAGAGUGAGGAUAUACGAGAUCGA”, the “apparent Kd” value is, setting by setting: under setting [1], 7.85 nM; under setting [2], 105 nM.
The like results for “AUACAUGAGGAUCACCCAUGUUACUGGGUCUUAAUAGAACGUAGAAGGAUGAUUUUAUAAAUAACAUAGGAUAUACAAUAUUGU” were, in that order, 181 nM and 105 nM.

For the origin of these results see the EternaBench riboswitch data.
